According to PMC11364137 (Materials Today Bio, 2024):

Columns and labels:
[1] = tested on: S. aureus bacterial strain ATCC25923; experiment: In vivo hernia mesh infection model; design: species or system New Zealand white rabbits; settings: rabbit, 14 days after surgery
In short: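 Rabbit mesh-implant infection model; anaesthesia im 15 min pre-surgery with ketamine (70 mg kg), diazepam and chlorpromazine (1.5 mg kg⁻¹ each). S. aureus ATCC25923 was grown on LB agar 24 h, 37 °C, then overnight in LB and diluted in 0.9 % saline to a target 10^6 CFU.mL⁻¹. At 14 days animals were xylazine-sedated (im), CO₂-euthanised; implant fragments examined by light microscopy and SEM.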

S. aureus = experiment: Resistance acquisition assay; type: cell-based, Staphylococcus aureus; settings: second assay, concentration kept constant (half of the initial MIC), 30 days

inflammatory reaction (histology) [1] | Compound | macroscopic observations at necropsy compared with uncoated mesh [1] | skin fistula, necrosis, or edema at necropsy ([1]; n = 7 per group) | bacteria presence in tissue (histology, S. aureus immunolabeling) ([1]; qualitative) | increase of relative MIC (S. aureus)
moderate inflammatory reaction | [H]/N=C(\N/C(=N/[H])NCCCCCCNC(=N)NC(=N)Nc1ccc(Cl)cc1)Nc1ccc(Cl)cc1 [CHX, Chlorhexidine] | less purulent material, weak hypervascularization, and better tissue integration | no animal developed skin fistula, necrosis, or edema | not recorded or noticeably reduced | –
– | CN(C)[C@@H]1C(O)=C(C(N)=O)C(=O)[C@@]2(O)C(O)=C3C(=O)c4c(O)cccc4[C@@](C)(O)[C@H]3C[C@@H]12 [tetracycline] | – | – | – | around 3 times
– | Poly(L-arginine) [PAR30] | – | – | – | strongly stable
